Target: Tubulin (Homo sapiens) (UniProt P68371+Q9H4B7+P0DPH7+P68366+Q13509+Q71U36+P04350+Q3ZCM7+P07437+P68363+Q9BQE3+Q6PEY2+Q13885+Q9BVA1+Q9BUF5)
Assay: Inhibition of [3H]colchicine binding to tubulin (unknown origin) at 1 uM incubated for 10 mins relative to control
Assay type: protein-complex assay
Procedure, shortened: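 Tubulin at 1.0 μM mixed with 5.0 μM [3H]colchicine and inhibitor at 1.0 μM, incubated 10 min at 37 °C.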

inhibition	Structure (SMILES)
66%	COc1cc(C(=O)c2cn(-c3ccccn3)cc2-c2ccco2)cc(OC)c1OC
69%	COc1cc(C(=O)c2cn(-c3ccccn3)cc2-c2ccccc2)cc(OC)c1OC

Source: ChEMBL document CHEMBL5236592, “Induction of Ferroptosis in Glioblastoma and Ovarian Cancers by a New Pyrrole Tubulin Assembly Inhibitor” (J Med Chem, 2022)
